For one data set, the system named is Leishmania donovani. As to the kind of experiment: Antileishmanial activity against Leishmania donovani infected in rat L6 cells. It is filed as functional, organism-based. Summed up:
(§1)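 Protocol follows an earlier published method. Compounds were tested in duplicate over 0.2–300 μM.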

Data set [1] in a line: Selectivity index, ratio of IC50 for rat L6 cells to IC50 for Trypanosoma cruzi infected in rat L6 cells. It is filed as toxicity, cell-based. The following applies: read-out: Ratio IC50. In short, it runs like this:
(§2)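 SI = IC50 in rat L6 cells / IC50 against the parasite (T. cruzi or P. falciparum K1). Both IC50s came from duplicate in vitro runs over 0.2–300 μM following an earlier-published method, each averaged from four determinations across two independent experiments.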

Data set [2] can be described thus: Ratio of compound IC50 to podophyllotoxin IC50 for rat L6 cells. The following applies: read-out: Ratio IC50. The class given is cell-based.
For a further data set, the system named is Plasmodium falciparum. As to the kind of experiment: Antiplasmodial activity against chloroquine and pyrimethamine-resistant Plasmodium falciparum K1 infected in rat L6 cells. It is filed as functional, organism-based. In short, it runs like this:
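P. falciparum K1 (chloroquine- and pyrimethamine-resistant) tested in vitro following an earlier-published method. Compounds were run in duplicate over 0.2–300 μM. Values are the mean of four determinations (two per experiment, two independent experiments).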

In the next data set the test system is L6. Briefly: Cytotoxicity against rat L6 cells. It is filed as cell-based. Summed up: as §1
Data set [3] concerns Trypanosoma cruzi. As to the kind of experiment: Antitrypanosomal activity against Trypanosoma cruzi infected in rat L6 cells. It is filed as functional, organism-based. Summed up: as §1
Data set [4] has as its system Trypanosoma brucei rhodesiense. Briefly: Antitrypanosomal activity against Trypanosoma brucei rhodesiense infected in rat L6 cells. It is filed as functional, organism-based. In short, it runs like this:
as §1

Data set [5] in a line: Selectivity index, ratio of IC50 for rat L6 cells to IC50 for chloroquine and pyrimethamine-resistant Plasmodium falciparum K1 infected in rat L6 cells. The class given is toxicity, cell-based. The following applies: read-out: Ratio IC50. Summed up:
as §2

Data set [6] has as its system Trypanosoma cruzi. Briefly: Ratio of compound IC50 to benznidazole IC50 for Trypanosoma cruzi infected in rat L6 cells. The class given is functional.

The structures appear in SMILES notation. pIC50: −log10 of the molar value.

One may read the pIC50 as the IC50 on a negative log10 scale, so that one unit is a factor of ten. A higher pIC50 goes with a small IC50.

`CCCCCCCCCCCCCCCCOP(=O)([O-])OCC[N+](C)(C)C` [MILTEFOSINE] showed a pIC50 in the data set with Leishmania donovani of 6.60.

Take `COc1ccc(S(=O)(=O)N2c3ccccc3CCC2C)cc1` (stereo unspecified): the pIC50 in the data set on Leishmania donovani is 4.57; in the data set with Plasmodium falciparum, 4.93; with L6, 5.22; in the data set on Trypanosoma cruzi [3] it was 4.80; in [4], 4.36. Moreover, the selectivity ratio in data set [1] stood at 0.37; in data set [2], 590; in data set [5], 0.5.

For the compound `CC1CCc2ccccc2N1S(=O)(=O)c1ccccc1` (stereo unspecified), the pIC50 in the data set with Leishmania donovani is 3.76; in the data set on Plasmodium falciparum it was 4.88; with L6 it was 4.15; in the data set on Trypanosoma cruzi [3], 4.67; in data set [4], 4.28. Moreover, the selectivity ratio was determined as 3.29 in data set [1], 590 in data set [2] and 5.28 in data set [5].

For `CC1CCc2ccccc2N1S(=O)(=O)c1ccc(F)cc1` (stereo unspecified), the pIC50 is 3.78 in the data set with Leishmania donovani; 4.92 with Plasmodium falciparum; 4.17 in the data set with L6; 3.65 with Trypanosoma cruzi [3]; 3.90 in data set [4]. Moreover, the selectivity ratio in [1] was 0.3; in data set [2] it was 590; in data set [5] it was 5.58.

Consider `CC1CCc2ccccc2N1S(=O)(=O)c1ccc([N+](=O)[O-])cc1` (stereo unspecified), for which the pIC50 with Leishmania donovani was < 3.57; in the data set on Plasmodium falciparum it was 5.08; with L6 it was 3.61; in the data set on Trypanosoma cruzi [3] it was 4.94; in data set [4] it was 3.81. The selectivity ratio in data set [1] was 21.7; in [2], 590; in [5], 30. Besides, the “Ratio IC50” value in the data set on Trypanosoma cruzi [6] was found to be 7.

`O=C(Cn1ccnc1[N+](=O)[O-])NCc1ccccc1` [BENZNIDAZOLE] had a pIC50 in the data set with Trypanosoma cruzi [3] of 5.81.

Take `CC1CCc2ccccc2N1S(=O)(=O)c1ccc(N)cc1` (stereo unspecified): the negative-log IC50 (pIC50) in the data set with Leishmania donovani is 4.25; in the data set on Plasmodium falciparum, < 4.78; with L6 it was 4.45; in the data set with Trypanosoma cruzi [3] it was 4.70; in data set [4] it was 4.43. In addition, the selectivity ratio in [1] is 1.78; in data set [2] it was 590; in data set [5] it was < 2.13.

For `CC1CCc2ccccc2N1` (stereo unspecified), the pIC50 with Leishmania donovani was < 3.21; in the data set on Plasmodium falciparum it was < 4.47; in the data set on L6, 3.60; with Trypanosoma cruzi [3], 3.72; in [4], 4.06. Further, the selectivity ratio was 1.32 in data set [1] and < 7.32 in data set [5].

For the compound `Nc1nc(N)nc(Nc2ccc([As]3SCC(CO)S3)cc2)n1` (stereo unspecified) [MELARSOPROL], the pIC50 in data set [4] was 8.10.

On to `Cc1ccc(S(=O)(=O)N2c3ccccc3CCC2C)cc1` (stereo unspecified), for which the pIC50 with Leishmania donovani was 4.65; in the data set with Plasmodium falciparum, 4.96; with L6, 5.31; with Trypanosoma cruzi [3] it was 4.78; in [4], 4.36. In addition, the selectivity ratio in [1] worked out at 0.29; in [2] it was 590; in [5], 0.44.

On to `CC1CCc2ccccc2N1S(=O)(=O)c1cccc([N+](=O)[O-])c1` (stereo unspecified), for which the pIC50 in the data set with Leishmania donovani is 4.60; in the data set with Plasmodium falciparum it was 4.99; in the data set on L6, 3.73; in the data set with Trypanosoma cruzi [3], 4.50; in data set [4] it was 4.48. Also, the selectivity ratio amounted to 5.85 in data set [1], 590 in data set [2] and 18.1 in [5].

Consider `CC1CCc2ccccc2N1S(=O)(=O)c1ccc(Br)cc1` (stereo unspecified), for which the pIC50 in the data set with Leishmania donovani was 4.67; in the data set with Plasmodium falciparum, 5.18; in the data set with L6, 5.13; in the data set with Trypanosoma cruzi [3], 4.86; in data set [4], 4.40. Besides, the selectivity ratio stood at 0.53 in data set [1], 590 in data set [2] and 1.1 in data set [5].

As to `CC(=O)Nc1ccc(S(=O)(=O)N2c3ccccc3CCC2C)cc1` (stereo unspecified), the pIC50 in the data set with Leishmania donovani was 4.30; with Plasmodium falciparum, < 4.84; in the data set on L6, 4.28; in the data set on Trypanosoma cruzi [3], 4.67; in [4], 4.30. Besides, the selectivity ratio was 2.42 in data set [1], 590 in [2] and < 3.58 in [5].

As to `CC1CCc2ccccc2N1S(=O)(=O)c1ccc(Cl)cc1` (stereo unspecified), the pIC50 in the data set with Leishmania donovani is 4.72; in the data set on Plasmodium falciparum it was 5.07; with L6, 4.69; in the data set on Trypanosoma cruzi [3] it was 4.80; in data set [4], 4.36. Moreover, the selectivity ratio was determined as 1.28 in data set [1], 590 in data set [2] and 2.43 in [5].

Values taken from ChEMBL document CHEMBL1157686, “Synthesis, stereoelectronic characterization and antiparasitic activity of new 1-benzenesulfonyl-2-methyl-1,2,3,4-tetrahydroquinolines” (Bioorg Med Chem, 2010).
